The nature of this series: Toxicity liver stage against HepG2, at 10uM. Type of series: cell-based. Further details: test concentration 10 uM, cell line HepG2-A16-CD81EGFP. The note with it: human, HepG2-A16-CD81EGFP cells; read-out: INHIBITION
An outline of the steps: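 Uninfected HepG2-A16-CD81EGFP cells, 3 × 10^3 per well, 1536-well, plated on prespotted compound at 10 μM final, parasite-free screening media added to match infected plates; puromycin 10 μM positive, DMSO 0.5% negative; run in parallel with 48 h PbLuc assay at 37 °C, 5% CO2; viability by CellTiter-Glo luminescence, normalized to controls.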
Regarding `O=C(NC1(c2nc(C3CC3)no2)CCCCC1)c1cccnc1O`, the cytotoxicity at 10 µM was -8.92%.

Take `O=C(NCc1cccs1)NCC(O)c1ccoc1` (configuration not stated): the cytotoxicity at 10 µM was -11.9%.

For `O=c1cc2c(nn1CN1CCN(c3ccccc3)CC1)CCC2`, the cytotoxicity at 10 µM stood at 7.13%.

`CC(C)CC1SCC(=O)Nc2c1cnn2C(C)C` (configuration not stated): the cytotoxicity at 10 µM turned out to be 1.11%.

`O=C(CSC1=NS(=O)(=O)c2cc(F)ccc2N1)Nc1cccc(Cl)c1`: the cytotoxicity at 10 µM amounted to 3.92%.

Take `Cc1cc(S(=O)(=O)N2CCC(S(C)(=O)=O)CC2)ccc1F`: the cytotoxicity at 10 µM amounted to 6.25%.

Consider `Cc1cc2nc(SCC(=O)N3CCCC3)n(-c3ccccc3)c(=O)c2[nH]1`, for which the cytotoxicity at 10 µM was -6.34%.

In the case of `O=C1N(Cc2cccnc2)CCC12CCCNC2` (configuration not stated), the cytotoxicity at 10 µM was found to be 3.52%.

Turning to `Cc1nc(N2CCCC2)ncc1-c1cc(O)n2ncnc2n1`, the cytotoxicity at 10 µM was determined as 10.6%.

Consider `O=C(c1cnccn1)N1CCCC(C2=Nc3ccccc3S(=O)(=O)N2)C1` (configuration not stated), for which the cytotoxicity at 10 µM is -0.055%.

As to `Cc1cc2ncc(CN(C)C)c(C3CCN(C)CC3)n2n1`, the cytotoxicity at 10 µM was -1.19%.

On to `O=C1CO[C@H]2CCN(C(=O)c3ccc4c(c3)CCCC4)CC[C@@H]2N1`, for which the cytotoxicity at 10 µM is 0.905%.

Regarding `CCN(Cc1ccccc1O)CC1(C)Cc2c(N)nc(N)nc2O1` (configuration not stated), the cytotoxicity at 10 µM is 2.15%.

For `CN(c1ccccc1)c1ccc(CC2CCCN(CCO)C2)nn1` (configuration not stated), the cytotoxicity at 10 µM is -9.3%.

For the molecule `COc1ccc(-c2nccc(C3CCCN3C)n2)cc1` (configuration not stated), the cytotoxicity at 10 µM stood at 9.97%.

For the molecule `Cc1cc(N(C)C)nc(C2(C)CCCN2C(=O)c2cnccn2)n1` (configuration not stated), the cytotoxicity at 10 µM is -1.19%.

Take `CCOc1cccc(CNC(=O)C(C)(C)C#N)c1OC(F)F`: the cytotoxicity at 10 µM is -45.5%.

As to `CN1CCN(C2CCN(CC(O)c3ccccc3)CC2)C1=O` (configuration not stated), the cytotoxicity at 10 µM worked out at 1.76%.

As to `CNc1nnc(SCc2nnc(C(C)(C)C)o2)s1`, the cytotoxicity at 10 µM was -1.05%.

With `Cc1nc(C)n(CC2CCCN2Cc2ccc(F)cc2C#N)n1` (configuration not stated), the cytotoxicity at 10 µM is -2.59%.

On to `COC(=O)C1CCCN1C(=O)c1ccc(Br)cc1F` (configuration not stated), for which the cytotoxicity at 10 µM turned out to be 2.96%.

On to `CCCOc1cc(CNC(=O)Nc2cccc(C(C)=O)c2)ccn1`, for which the cytotoxicity at 10 µM was -1%.

`CC(C)c1nnc2n1CCN(c1nc3ccccc3o1)C2`: the cytotoxicity at 10 µM worked out at 4.12%.

Turning to `Cn1ccc(C(=O)Nc2nc(-c3ccc(Cl)cc3)n[nH]2)cc1=O`, the cytotoxicity at 10 µM was -12.3%.

As to `CC(=O)N1CCCC(C(=O)N2CCC(=Cc3cccc(F)c3)CC2)C1` (configuration not stated), the cytotoxicity at 10 µM amounted to 12%.

Consider `CCN1CCN(C2CCN(C(C(N)=O)c3ccc(F)cc3)CC2)C1=O` (configuration not stated), for which the cytotoxicity at 10 µM is -20%.

With `CCOc1ccccc1C(=O)N1CCn2c(nnc2C(F)(F)F)C1`, the cytotoxicity at 10 µM is -2.99%.

On to `CC(=O)N1CCCN(S(=O)(=O)c2cc3ccccc3o2)CC1`, for which the cytotoxicity at 10 µM stood at 18.8%.

As to `COc1ccc(NC(=O)N(C)Cc2ccc(Br)o2)cn1`, the cytotoxicity at 10 µM came out at 12%.

Turning to `CCN(CC1CCOC1)C(=O)CSCC(=O)Nc1ccc(C)cc1` (configuration not stated), the cytotoxicity at 10 µM is -7.04%.

On to `O=C(NCC(O)c1ccc(Cl)c(F)c1)NC1CC=CC1` (configuration not stated), for which the cytotoxicity at 10 µM was -2.41%.

On to `CN(Cc1cccc(C#N)c1)Cn1nc(C(C)(C)C)ccc1=O`, for which the cytotoxicity at 10 µM was -1.64%.

Take `CN(CCc1nccs1)C(=O)C1(C#N)CCCCC1`: the cytotoxicity at 10 µM was 2.91%.

`COc1ccc(C)cc1NC(=O)Cn1nc(C)c(C#N)c1N`: the cytotoxicity at 10 µM was -22.9%.

In the case of `CC(NC(=O)Nc1nccs1)c1ccc(S(C)(=O)=O)cc1` (configuration not stated), the cytotoxicity at 10 µM turned out to be 7.04%.

`CCOC1CCCN(C(=O)c2ccccc2NCc2cccnc2)C1` (configuration not stated): the cytotoxicity at 10 µM came to 0.595%.

Take `N#Cc1cccc(OCCN2CCNC(=O)C2c2cccs2)c1` (configuration not stated): the cytotoxicity at 10 µM amounted to 6.76%.

Regarding `Clc1ccc(Cc2nc(CNCCn3cccn3)cs2)cc1`, the cytotoxicity at 10 µM was -1.86%.

Take `Cc1cc2n(n1)CC(CNC1CCN(Cc3ccccc3C)CC1)CN2` (configuration not stated): the cytotoxicity at 10 µM was 3.69%.

Turning to `NC(=O)CN1CCCN(C(=O)c2ccn(-c3cccc(F)c3)n2)CC1`, the cytotoxicity at 10 µM was 14.3%.

As for `O=C(Cc1ccccc1F)N1CCN(C(=O)c2ccoc2)CC1`, the cytotoxicity at 10 µM was found to be 1.16%.

Take `CCCN(CC(=O)NC)C(=O)c1ccc(-c2ccsc2)nc1C`: the cytotoxicity at 10 µM is -14.3%.

Regarding `N#CC1(C(=O)Nc2ccc(OC(F)F)cc2)CCCC1`, the cytotoxicity at 10 µM is -11.1%.

As for `COc1cc(N2CCC3(CC2)CNC(=O)CO3)ncn1`, the cytotoxicity at 10 µM worked out at 2.57%.

As to `Cn1cc(C(=O)N2CCO[C@@H]3CN(C4CCC4)C[C@@H]3C2)cn1`, the cytotoxicity at 10 µM was 8.55%.

Consider `CCS(=O)(=O)N1CCN(C)c2ncccc2C1`, for which the cytotoxicity at 10 µM was 2.88%.

For the molecule `c1csc(CNCC2COCc3c(-c4ccsc4)nnn3C2)n1` (configuration not stated), the cytotoxicity at 10 µM is -113%.

Take `CC(C)C(=O)N1CCOC2(COCCN(c3ncccn3)C2)C1` (configuration not stated): the cytotoxicity at 10 µM was -114%.

Consider `COC[C@@]12CC[C@@H](N3CCOCC3)C[C@H]1CCN(c1ccc(Cl)cn1)C2`, for which the cytotoxicity at 10 µM is -5.14%.

`CCNc1ccnc(N2Cc3cnc(CC(C)C)nc3C2)n1`: the cytotoxicity at 10 µM turned out to be 10.4%.

As to `CCSc1ccc(C(=O)N2CCC3(CC2)[C@H](O)C[C@@H]3O)s1`, the cytotoxicity at 10 µM is 1.34%.

Regarding `CC(C)CC(O)C1CCN(C(=O)c2coc(CN3CCOCC3)c2)CC1` (configuration not stated), the cytotoxicity at 10 µM is -7.27%.

For the molecule `CSCC(=O)N1CCC(Oc2cccc(C)c2)CC1`, the cytotoxicity at 10 µM stood at 1.98%.

In the case of `NC(=O)COc1ccc(CN2CC[C@@]3(O)CCCC[C@H]3C2)cc1Cl`, the cytotoxicity at 10 µM is -6.87%.

For the molecule `CN(C)[C@@H]1C[C@@H](CO)N(C(=O)Nc2ccc(SC(F)(F)F)cc2)C1`, the cytotoxicity at 10 µM was -0.187%.

For the molecule `c1cc2c(cc1Cn1cc(C3CCCNC3)nn1)CCCO2` (configuration not stated), the cytotoxicity at 10 µM is -5.24%.

Turning to `Cc1cc(NCCc2c(C)n[nH]c2C)nc(-c2cccnc2)n1`, the cytotoxicity at 10 µM was -0.355%.

Take `COc1ccc(-n2nc(C(C)C)nc2COC(C)C)cc1`: the cytotoxicity at 10 µM was determined as 1.56%.

For the molecule `COc1ccc(CNC2CCCc3nc(N(C)C)ncc32)c(OC)c1` (configuration not stated), the cytotoxicity at 10 µM amounted to 1.42%.

`c1ccc2c3c([nH]c2c1)CN(Cc1cc2n(n1)CCNC2)CC3`: the cytotoxicity at 10 µM was found to be 3.06%.

With `Cc1cc(NCCc2nnc(N)s2)nc(-c2cccnc2)n1`, the cytotoxicity at 10 µM is -5.44%.

Take `CC(C)[C@@H](C)NC1CCN(c2ccc(-n3ccnc3)cc2)CC1`: the cytotoxicity at 10 µM was determined as 0.487%.

On to `CCOCCn1c(=O)[nH]c2cc(C(=O)N(C)Cc3cc(C)[nH]n3)ccc21`, for which the cytotoxicity at 10 µM was -0.673%.

As for `Cc1ccc(S(N)(=O)=O)cc1C(=O)N1CCc2c(ncnc2N(C)C)C1`, the cytotoxicity at 10 µM was -2.71%.

With `CC(C)(NC(=O)C1CCN(C2CCCCC2)CC1)c1nnc(N)s1`, the cytotoxicity at 10 µM stood at 6.17%.

Take `Cc1cncc(C(=O)N2CCCC(C(=O)CCc3ccccc3)C2)c1` (configuration not stated): the cytotoxicity at 10 µM is -10.1%.

With `COc1ccc(C(=O)N2CC[C@H](CO)[C@H](O)C2)c(C)c1`, the cytotoxicity at 10 µM is -11.5%.

For the molecule `CCCS(=O)(=O)NCC1CCOc2ccccc2C1` (configuration not stated), the cytotoxicity at 10 µM is -6.92%.

`COc1ccc(Cl)cc1C(=O)N1CCOC2(CNCCOC2)C1` (configuration not stated): the cytotoxicity at 10 µM is -9.73%.

For the molecule `CN(C)[C@H]1CCCCN(C(=O)CCc2csc(N)n2)C1`, the cytotoxicity at 10 µM was -7.59%.

Take `Cc1cccc(CN2CCN(Cc3ccccc3)CC(O)C2)n1` (configuration not stated): the cytotoxicity at 10 µM was -8.42%.

Consider `CC(=O)N1CCCN(C(=O)NCCNc2ccccn2)CC1`, for which the cytotoxicity at 10 µM was -4.07%.

Take `Cc1cnn(C2CCCN(C(=O)CCc3c(C)noc3C)C2)c1` (configuration not stated): the cytotoxicity at 10 µM is -17.2%.

For the molecule `CCS(=O)(=O)CCN1CCCC1c1noc(C)n1` (configuration not stated), the cytotoxicity at 10 µM was -10.4%.

As for `CN1CCOC(CNCc2coc(-c3ccccc3Cl)n2)C1` (configuration not stated), the cytotoxicity at 10 µM was -14.1%.

Turning to `O=C(NCc1cc[nH]n1)NCC(O)c1ccc(F)cc1` (configuration not stated), the cytotoxicity at 10 µM is -12%.

Turning to `CN(C)c1cc(CNC(=O)c2ccc(Br)cc2F)ccn1`, the cytotoxicity at 10 µM was -26%.

Turning to `Cc1nc(C)n(CC2CN(Cc3noc(C4CC4)n3)CCO2)n1` (configuration not stated), the cytotoxicity at 10 µM is -8.15%.

In the case of `CCn1nc2c(cc1=O)CN(CCCN1CCCC1=O)CC2`, the cytotoxicity at 10 µM is -13.9%.

In the case of `CN(Cc1nnc2n1CCC2)C(=O)c1ccc2c(c1)OCO2`, the cytotoxicity at 10 µM is -18.2%.

For `Cc1cc(C)n(CCC(=O)N2CCCC(c3cc(C(N)=O)[nH]n3)C2)n1` (configuration not stated), the cytotoxicity at 10 µM was -29.3%.

Consider `Cc1occc1CNC(=O)NCCN(C)C1CCCC1`, for which the cytotoxicity at 10 µM was -19.5%.

For the molecule `CC(C(N)=O)S(=O)(=O)Cc1cc(Cl)c2c(c1)OCO2` (configuration not stated), the cytotoxicity at 10 µM is -14.2%.

As to `COc1cc(C)nc(N2CCN(C(=O)c3ccc(Cl)o3)CC2)n1`, the cytotoxicity at 10 µM was -3.22%.

As to `CN(Cc1cn2ccccc2n1)C1CCCN(c2cccnn2)C1` (configuration not stated), the cytotoxicity at 10 µM is -9.78%.

With `CN(C)c1ccc(C(=O)N2CCN(Cc3cscn3)CC2)cc1F`, the cytotoxicity at 10 µM is -11.7%.

As to `CCn1cc(-c2cncn2CCc2ccc3c(c2)OCCO3)cn1`, the cytotoxicity at 10 µM worked out at 18.7%.

Take `CC(=O)N1CCN(c2cncc(C3CCNCC3)n2)CC1`: the cytotoxicity at 10 µM is 16.8%.

As for `Cn1nccc1CN1CCOC(c2cccc(-c3cncnc3)n2)C1` (configuration not stated), the cytotoxicity at 10 µM stood at 0.88%.

With `CCN(CC)Cc1cn2c(n1)CN(Cc1c(C)noc1C)CC2`, the cytotoxicity at 10 µM was -0.0472%.

As to `Cc1cnccc1-c1cnn(CCNC(=O)c2cccnc2)c1C1CC1`, the cytotoxicity at 10 µM stood at 4.34%.

As to `COc1ccc(CN2CCCn3nnc(COCC4CC4)c3C2)cc1`, the cytotoxicity at 10 µM is -110%.

Take `CCOC1COC2(CCN(c3cccc(C)n3)CC2)C1` (configuration not stated): the cytotoxicity at 10 µM is -2.16%.

As to `Cc1oncc1C(=O)N1CC[C@H]2[C@H](C[C@@H](CN3CCCC3)N2C)C1`, the cytotoxicity at 10 µM was determined as 0.286%.

Take `CN1CCO[C@@H]2CN(C(=O)NCc3ccccc3)CC[C@@H]2C1`: the cytotoxicity at 10 µM is -104%.

In the case of `OCCN1CCC(F)(F)C2(CCN(c3cnccn3)C2)C1` (configuration not stated), the cytotoxicity at 10 µM is 8.24%.

With `CCS(=O)(=O)N1C[C@@H](OCc2ccccn2)[C@@H]2OCCC[C@@H]21`, the cytotoxicity at 10 µM is -2.31%.

The record behind these values is ChEMBL document CHEMBL4513216, “Probing the Open Global Health Chemical Diversity Library for Multistage-Active Starting Points for Next-Generation Antimalarials” (ACS Infect Dis, 2020).
